The text below walks through data of ChEMBL document CHEMBL2021764, “2-Aminothiophenes as building blocks in heterocyclic synthesis: synthesis and antimicrobial evaluation of a new class of pyrido[1,2-a]thieno[3,2-e]pyrimidine, quinoline and pyridin-2-one derivatives” (2012).

What all share (format): functional
The subject of assay [1] is Escherichia coli. The experiment in a line: Antibacterial activity against Escherichia coli 124300 at 1 mg/ml after 24 hrs by agar-well diffusion technique. Conditions: Escherichia coli, 124300, 24 h; read-out: DIZ. Summed up: (§1)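 Each bacterial strain (0.1 ml) was spread on nutrient agar, and 4 mm wells were cut with a sterile cork borer. Wells were loaded with test chemical at a final 1 mg ml^-1, then incubated at 37 °C for 24 h. Inhibition zone diameters around the wells were measured, averaged over 3 replicas.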

The test system of assay [2] is Pseudomonas aeruginosa. Nature of the assay: Antibacterial activity against Pseudomonas aeruginosa 155250A at 1 mg/ml after 24 hrs by agar-well diffusion technique. Conditions: read-out: DIZ. Summed up: as §1
In general terms: In agar diffusion tests the substance spreads into inoculated agar from a disc or well.

Assay [3] relates to Serratia marcescens. Nature of the assay: Antibacterial activity against Serratia marcescens 155449 at 1 mg/ml after 24 hrs by agar-well diffusion technique. Conditions: Serratia marcescens, 155449, 24 h; read-out: DIZ. Put shortly: as §1
The test system of assay [4] is Bacillus subtilis. The experiment in a line: Antibacterial activity against Bacillus subtilis 154921 at 1 mg/ml after 24 hrs by agar-well diffusion technique. Conditions: Bacillus subtilis, 154921, 24 h; read-out: DIZ. Summed up:
as §1

Assay [5] deals with Staphylococcus aureus. Nature of the assay: Antibacterial activity against Staphylococcus aureus 155554A at 1 mg/ml after 24 hrs by agar-well diffusion technique. Conditions: read-out: DIZ. Summed up: as §1
Assay [6] relates to Candida albicans. Nature of the assay: Antifungal activity against Candida albicans 155965 at 1 mg/ml after 48 hrs by agar-well diffusion technique. Conditions: Candida albicans, 155965, 48 h; read-out: DIZ. Summed up: (§2)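 Yeast (0.1 ml) was spread on potato dextrose agar, and 4 mm wells were cut with a sterile cork borer. Wells were loaded with test chemical at a final 1 mg ml^-1, then incubated at 25 °C for 48 h. Inhibition zones around the wells were measured, averaged over 3 replicas.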

In assay [7] the test system is Saccharomyces cerevisiae. Nature of the assay: Antifungal activity against Saccharomyces cerevisiae 156250 at 1 mg/ml after 48 hrs by agar-well diffusion technique. Conditions: Saccharomyces cerevisiae, 156250, 48 h; read-out: DIZ. Put shortly: as §2

The structures appear in SMILES notation.

Turning to `COc1ccc(-c2c(C#N)c(=N)n3c([nH]c(=O)c4c(-c5ccccc5)csc43)c2C#N)cc1`, the zone of inhibition at 1000 µg/mL is 3.3 mm in assay [1]; 14 mm in assay [2]; 2 mm in assay [3]; 2 mm in assay [4]; 0 mm in assay [5]; 0 mm in assay [6]. Further, in assay [7], the zone of inhibition at 1000 µg/mL was 0 mm.

`N#Cc1c(-c2ccccc2)csc1N`: the zone of inhibition at 1000 µg/mL was determined as 10.6 mm in assay [1]; 10.6 mm in assay [2]; 11.3 mm in assay [3]; 14.6 mm in assay [4]; 21 mm in assay [5]; 18 mm in assay [6]. Also, the zone of inhibition at 1000 µg/mL in assay [7] amounted to 16 mm.

On to `N#Cc1c(-c2ccc(Cl)cc2)csc1N`, for which the zone of inhibition at 1000 µg/mL in assay [1] amounted to 4 mm; in assay [2] it was 5 mm; in assay [3], 0 mm; in assay [4], 11 mm; in assay [5], 6.6 mm; in assay [6], 2.6 mm. Further, in assay [7], the zone of inhibition at 1000 µg/mL worked out at 7 mm.

As for `CN(C)/C=C(\C#N)C(=O)Nc1scc(-c2ccccc2)c1C#N`, the zone of inhibition at 1000 µg/mL is 4 mm in assay [1]; 10.8 mm in assay [2]; 3.3 mm in assay [3]; 1.6 mm in assay [4]; 0 mm in assay [5]; 4 mm in assay [6]. Further, the zone of inhibition at 1000 µg/mL in assay [7] was determined as 1.3 mm.

For the molecule `N#Cc1c(-c2cccs2)c(C#N)c2[nH]c(=O)c3c(-c4ccccc4)csc3n2c1=N`, the zone of inhibition at 1000 µg/mL worked out at 4 mm in assay [1]; 11.3 mm in assay [2]; 0 mm in assay [3]; 3.3 mm in assay [4]; 0 mm in assay [5]; 0 mm in assay [6]. In assay [7], the zone of inhibition at 1000 µg/mL is 0 mm.

With `COc1ccc(-c2c(C#N)c(=N)n3c([nH]c(=O)c4c(-c5ccc(Cl)cc5)csc43)c2C#N)cc1`, the zone of inhibition at 1000 µg/mL in assay [1] turned out to be 4 mm; in assay [2], 13.1 mm; in assay [3], 4 mm; in assay [4], 2 mm; in assay [5], 0 mm; in assay [6], 0 mm. Also, in assay [7], the zone of inhibition at 1000 µg/mL was 0 mm.

With `N#Cc1c(-c2cccs2)c(C#N)c2[nH]c(=O)c3c(-c4ccc(Cl)cc4)csc3n2c1=N`, the zone of inhibition at 1000 µg/mL in assay [1] is 4 mm; in assay [2], 10.6 mm; in assay [3], 2.6 mm; in assay [4], 2 mm; in assay [5], 0 mm; in assay [6], 12 mm. Besides, the zone of inhibition at 1000 µg/mL in assay [7] worked out at 0 mm.

As to `N#Cc1cc(C#N)c2[nH]c(=O)c3c(-c4ccccc4)csc3n2c1=N`, the zone of inhibition at 1000 µg/mL in assay [1] amounted to 4 mm; in assay [2], 9 mm; in assay [3] it was 6.6 mm; in assay [4], 2 mm; in assay [5], 0 mm; in assay [6] it was 2.6 mm. Also, in assay [7], the zone of inhibition at 1000 µg/mL was determined as 1.3 mm.

As to `N#Cc1cc(C#N)c2[nH]c(=O)c3c(-c4ccc(Cl)cc4)csc3n2c1=N`, the zone of inhibition at 1000 µg/mL in assay [1] stood at 2 mm; in assay [2], 8 mm; in assay [3] it was 3.3 mm; in assay [4], 6 mm; in assay [5], 2.6 mm; in assay [6], 0 mm. Besides, the zone of inhibition at 1000 µg/mL in assay [7] was 0 mm.

On to `N#Cc1c(-c2ccccc2)csc1NC(=O)c1cc2ccccc2[nH]c1=O`, for which the zone of inhibition at 1000 µg/mL is 8.6 mm in assay [1]; 10 mm in assay [2]; 6 mm in assay [3]; 11 mm in assay [4]; 12 mm in assay [5]; 16 mm in assay [6]. In addition, the zone of inhibition at 1000 µg/mL in assay [7] turned out to be 14 mm.

Consider `N#Cc1c(-c2ccc(Cl)cc2)csc1NC(=O)c1cc2ccccc2[nH]c1=O`, for which the zone of inhibition at 1000 µg/mL in assay [1] is 8 mm; in assay [2] it was 11 mm; in assay [4] it was 10.5 mm; in assay [5], 8 mm.

For `CCOC(=O)c1sc(NC(=O)/C(C#N)=N/Nc2ccccc2)c(C#N)c1C`, the zone of inhibition at 1000 µg/mL in assay [1] amounted to 0 mm; in assay [2], 6 mm; in assay [3] it was 2.6 mm; in assay [4], 13 mm; in assay [5], 14 mm; in assay [6] it was 0 mm. Moreover, in assay [7], the zone of inhibition at 1000 µg/mL turned out to be 0 mm.

Take `N#CCC(=O)Nc1scc(-c2ccccc2)c1C#N`: the zone of inhibition at 1000 µg/mL in assay [1] turned out to be 4 mm; in assay [2] it was 4 mm; in assay [3], 2 mm; in assay [4] it was 2 mm; in assay [5], 0 mm; in assay [6], 4 mm. Moreover, in assay [7], the zone of inhibition at 1000 µg/mL amounted to 2.6 mm.

As for `N#CCC(=O)Nc1scc(-c2ccc(Cl)cc2)c1C#N`, the zone of inhibition at 1000 µg/mL was found to be 4 mm in assay [1]; 4 mm in assay [2]; 1.3 mm in assay [3]; 4.6 mm in assay [4]; 0 mm in assay [5]; 0 mm in assay [6]. The zone of inhibition at 1000 µg/mL in assay [7] worked out at 3 mm.

With `CCOC(=O)c1sc(NC(=O)CC#N)c(C#N)c1C`, the zone of inhibition at 1000 µg/mL was 7 mm in assay [1], 7 mm in assay [4], 0 mm in assay [6] and 0 mm in assay [7].

Regarding `CN(C)/C=C(\C#N)C(=O)Nc1scc(-c2ccc(Cl)cc2)c1C#N`, the zone of inhibition at 1000 µg/mL in assay [1] was 4 mm; in assay [2] it was 4 mm; in assay [3] it was 7 mm; in assay [4], 1 mm; in assay [5], 0 mm; in assay [6], 0 mm. In assay [7], the zone of inhibition at 1000 µg/mL was found to be 1.3 mm.

In the case of `N#Cc1c(-c2ccc([N+](=O)[O-])cc2)c(C#N)c2[nH]c(=O)c3c(-c4ccccc4)csc3n2c1=N`, the zone of inhibition at 1000 µg/mL is 4 mm in assay [1]; 4.6 mm in assay [3]; 2 mm in assay [4]; 0 mm in assay [5]; 0 mm in assay [6]; 0 mm in assay [7].

Turning to `N#Cc1c(-c2ccc(Cl)cc2)c(C#N)c2[nH]c(=O)c3c(-c4ccccc4)csc3n2c1=N`, the zone of inhibition at 1000 µg/mL in assay [1] was 4.6 mm; in assay [3], 3.3 mm; in assay [4], 1.6 mm; in assay [5] it was 0 mm; in assay [6], 0 mm; in assay [7], 1.3 mm.
